Data as given in ChEMBL document CHEMBL1811784, “Synthesis and SERCA activities of structurally simplified cyclopiazonic acid analogues” (Bioorg Med Chem, 2011).

Assay: Inhibition of Heliothis virescens SERCA expressed in Sf9 cells assessed as ATP depletion measured after 60 mins by luciferin/luciferase coupled reporter gene assay
Outline: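 Microsomal membranes from Sf9 cells coinfected with baculovirus carrying full-length H. virescens SERCA (aa 2-1000), MOI 0.3, harvested after 3 days. 0.4 µg/mL enzyme with 0.05 mM ATP, inhibitor 3.2 nM–50 µM final, MOPS pH 7.5 buffer with Mg2+, Ca2+/EGTA, A23187. Remaining ATP read by luciferin/luciferase luminescence. Quadruplicates, normalized, sigmoid fit for IC50. Luciferase-only counterscreen run without SERCA.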
For `C/C(O)=C1\C(=O)[C@H]2[C@H]3c4c[nH]c5cccc(c45)C[C@H]3C(C)(C)N2C1=O`, the IC50 was 0.5 µM. With `C/C(O)=C1\C(=O)[C@@H]2[C@H]3c4c[nH]c5cccc(c45)C[C@@H]3C(C)(C)N2C1=O` the IC50 was 5 µM. Compound `COC(=O)[C@H]1NC(C)(C)[C@@H]2Cc3cccc4[nH]cc(c34)[C@H]12` has an IC50 greater than 50 µM. Compound `CC(C)(C)c1cc(O)c(C(C)(C)C)cc1O` has an IC50 of 0.13 µM. For `CC(O)=C1C(=O)C2Cc3ccccc3C(C)(C)N2C1=O` (mixture of isomers), the IC50 was 6.3 µM. `CC(O)=C1C(=O)C2c3ccccc3C(C)(C)N2C1=O` (mixture of isomers) gave an IC50 greater than 50 µM. In the case of `CC(O)=C1C(=O)[C@H]2[C@H]3CCCC[C@H]3C(C)(C)N2C1=O` (mixture of isomers), the IC50 is reported as 19.9 µM. With `CC(O)=C1C(=O)[C@@H]2[C@H]3CCCC[C@H]3C(C)(C)N2C1=O` (mixture of isomers) the IC50 was 0.63 µM. `CC(O)=C1C(=O)N2c3ccccc3C(C)(C)N2C1=O` (mixture of isomers) gave an IC50 of 40 µM. In the case of `CC(O)=C1C(=O)N2[C@H]3CCCC[C@H]3C(C)(C)N2C1=O` (mixture of isomers), the IC50 is reported as 40 µM. With `CC(=O)C1=C(O)[C@@H]2[C@H]3c4c[nH]c5cccc(c45)C[C@H]3C(C)(C)N2C1=O` [CYCLOPIAZONIC ACID] the IC50 was 0.01 µM. For `C/C(O)=C1\C(=O)[C@@H]2[C@H]3[C@@H]4C(=O)N(C)c5cccc(c54)C[C@H]3C(C)(C)N2C1=O` [SPERADINE A], the IC50 was 8 µM.
